Measured values published in ChEMBL document CHEMBL1151428, “Capability of 11 antipneumococcal antibiotics to select for resistance by multistep and single-step methodologies” (2007).
≈ marks a conversion by molar mass, not a printed value.

Tests used:
Assay type in all cases: functional
Streptococcus pneumoniae [1] = test: Antimicrobial activity against drug-resistant Streptococcus pneumoniae isolate 3243 after 41 passages with clarithromycin measured after 10 antibiotic-free subculture by multi-step resistance selection technique
Streptococcus pneumoniae [2] = test: Antimicrobial activity against drug-resistant Streptococcus pneumoniae isolate 3243 after 50 passages by multi-step resistance selection technique
In short: (§1)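 Daily serial passage in subinhibitory drug levels in 1 ml cation-adjusted Mueller-Hinton broth with 5% lysed horse blood; fresh broth for tigecycline. Each day, 10 μl were taken from the tube one to two dilutions below the MIC whose turbidity matched the growth control, and used to set the next MIC. […] MIC by macrodilution.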

Streptococcus pneumoniae [3] = test: Antimicrobial activity against drug-resistant Streptococcus pneumoniae isolate 1635 after 14 passages by multi-step resistance selection technique; in short: as §1
Streptococcus pneumoniae [4] = test: Antimicrobial activity against drug-resistant Streptococcus pneumoniae isolate 1077 after 29 passages with azithromycin measured after 10 antibiotic-free subculture by multi-step resistance selection technique
In short: (§2)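 Mutants selected by daily broth passage in subinhibitory drug in cation-adjusted Mueller-Hinton broth with 5% lysed horse blood. Stability was tested by 10 daily passages on blood agar without antibiotic, then macrodilution MIC.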

Streptococcus pneumoniae [5] = test: Antimicrobial activity against drug-resistant Streptococcus pneumoniae isolate 3243 after 20 passages with moxifloxacin measured after 10 antibiotic-free subculture by multi-step resistance selection technique; in short: as §2
Streptococcus pneumoniae [6] = test: Antimicrobial activity against drug-resistant Streptococcus pneumoniae isolate 3274 after 48 passages with Telithromycin measured after 10 antibiotic-free subculture by multi-step resistance selection technique; in short: as §2
Streptococcus pneumoniae [7] = test: Antimicrobial activity against drug-resistant Streptococcus pneumoniae isolate 3676 after 50 passages with moxifloxacin measured after 10 antibiotic-free subculture by multi-step resistance selection technique
Streptococcus pneumoniae [8] = test: Antimicrobial activity against drug-resistant Streptococcus pneumoniae isolate 1076 by NCCLS M7-A7 method
Streptococcus pneumoniae [9] = test: Antimicrobial activity against drug-resistant Streptococcus pneumoniae isolate 3413 after 30 passages with Telithromycin measured after 10 antibiotic-free subculture by multi-step resistance selection technique; in short: as §2
Streptococcus pneumoniae [10] = test: Antimicrobial activity against drug-resistant Streptococcus pneumoniae isolate 3413 after 50 passages by multi-step resistance selection technique
In short: (§3)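 Daily serial passage in subinhibitory drug levels in 1 ml cation-adjusted Mueller-Hinton broth with 5% lysed horse blood; fresh broth for tigecycline. Each day, 10 μl were taken from the tube one to two dilutions below the MIC whose turbidity matched the growth control, and used to set the next MIC. MIC by macrodilution.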

Streptococcus pneumoniae [11] = test: Antimicrobial activity against drug-resistant Streptococcus pneumoniae isolate 1635 after 14 passages with azithromycin measured after 10 antibiotic-free subculture by multi-step resistance selection technique; in short: as §2
Streptococcus pneumoniae [12] = test: Antimicrobial activity against drug-resistant Streptococcus pneumoniae isolate 1635 after 14 passages with clindamycin measured after 10 antibiotic-free subculture by multi-step resistance selection technique
Streptococcus pneumoniae [13] = test: Antimicrobial activity against drug-resistant Streptococcus pneumoniae isolate 3243 by NCCLS M7-A7 method
Streptococcus pneumoniae [14] = test: Antimicrobial activity against drug-resistant Streptococcus pneumoniae isolate 3665 by NCCLS M7-A7 method
Streptococcus pneumoniae [15] = test: Antimicrobial activity against drug-resistant Streptococcus pneumoniae isolate 37 by NCCLS M7-A7 method
Streptococcus pneumoniae [16] = test: Antimicrobial activity against drug-resistant Streptococcus pneumoniae isolate 1077 after 49 passages by multi-step resistance selection technique; in short: as §1
Streptococcus pneumoniae [17] = test: Antimicrobial activity against drug-resistant Streptococcus pneumoniae isolate 3009 by NCCLS M7-A7 method
Streptococcus pneumoniae [18] = test: Antimicrobial activity against drug-resistant Streptococcus pneumoniae isolate 2527 by NCCLS M7-A7 method
Streptococcus pneumoniae [19] = test: Antimicrobial activity against drug-resistant Streptococcus pneumoniae isolate 3413 by NCCLS M7-A7 method
Streptococcus pneumoniae [20] = test: Antimicrobial activity against drug-resistant Streptococcus pneumoniae isolate 3009 after 18 passages with levofloxacin measured after 10 antibiotic-free subculture by multi-step resistance selection technique; in short: as §2
Streptococcus pneumoniae [21] = test: Antimicrobial activity against drug-resistant Streptococcus pneumoniae isolate 3665 after 26 passages with clarithromycin measured after 10 antibiotic-free subculture by multi-step resistance selection technique
Streptococcus pneumoniae [22] = test: Antimicrobial activity against drug-resistant Streptococcus pneumoniae isolate 3665 after 50 passages by multi-step resistance selection technique
In short: (§4)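 Daily serial passage in broth at subinhibitory drug levels: 1 ml cation-adjusted Mueller-Hinton broth with 5% lysed horse blood; fresh broth for tigecycline. Each day 10 μl inoculum taken from the tube one to two dilutions below MIC matching growth-control turbidity, used to set next MIC. Continued until ≥8-fold MIC rise, minimum 14, maximum 50 passages; MIC read by macrodilution.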

Streptococcus pneumoniae [23] = test: Antimicrobial activity against drug-resistant Streptococcus pneumoniae isolate 3274 by NCCLS M7-A7 method
Streptococcus pneumoniae [24] = test: Antimicrobial activity against drug-resistant Streptococcus pneumoniae isolate 3009 after 25 passages with clarithromycin measured after 10 antibiotic-free subculture by multi-step resistance selection technique
Streptococcus pneumoniae [25] = test: Antimicrobial activity against drug-resistant Streptococcus pneumoniae isolate 3009 after 21 passages with gemifloxacin measured after 10 antibiotic-free subculture by multi-step resistance selection technique; in short: as §2
Streptococcus pneumoniae [26] = test: Antimicrobial activity against drug-resistant Streptococcus pneumoniae isolate 3009 after 19 passages with moxifloxacin measured after 10 antibiotic-free subculture by multi-step resistance selection technique; in short: as §2
Streptococcus pneumoniae [27] = test: Antimicrobial activity against drug-resistant Streptococcus pneumoniae isolate 3243 after 29 passages with Telithromycin measured after 10 antibiotic-free subculture by multi-step resistance selection technique; in short: as §2
Streptococcus pneumoniae [28] = test: Antimicrobial activity against drug-resistant Streptococcus pneumoniae isolate 3009 after 50 passages by multi-step resistance selection technique; in short: as §1
Streptococcus pneumoniae [29] = test: Antimicrobial activity against drug-resistant Streptococcus pneumoniae isolate 2527 after 50 passages by multi-step resistance selection technique; in short: as §1
Streptococcus pneumoniae [30] = test: Antimicrobial activity against drug-resistant Streptococcus pneumoniae isolate 1635 after 49 passages with clarithromycin measured after 10 antibiotic-free subculture by multi-step resistance selection technique
Streptococcus pneumoniae [31] = test: Antimicrobial activity against drug-resistant Streptococcus pneumoniae isolate 1077 after 15 passages with Telithromycin measured after 10 antibiotic-free subculture by multi-step resistance selection technique; in short: as §2
Streptococcus pneumoniae [32] = test: Antimicrobial activity against drug-resistant Streptococcus pneumoniae isolate 3676 by NCCLS M7-A7 method
Streptococcus pneumoniae [33] = test: Antimicrobial activity against drug-resistant Streptococcus pneumoniae isolate 3676 after 44 passages with clarithromycin measured after 10 antibiotic-free subculture by multi-step resistance selection technique
Streptococcus pneumoniae [34] = test: Antimicrobial activity against drug-resistant Streptococcus pneumoniae isolate 1077 after 49 passages with clindamycin measured after 10 antibiotic-free subculture by multi-step resistance selection technique
Streptococcus pneumoniae [35] = test: Antimicrobial activity against drug-resistant Streptococcus pneumoniae isolate 3676 after 14 passages with Telithromycin measured after 10 antibiotic-free subculture by multi-step resistance selection technique
Streptococcus pneumoniae [36] = test: Antimicrobial activity against drug-resistant Streptococcus pneumoniae isolate 1076 after 14 passages with Telithromycin measured after 10 antibiotic-free subculture by multi-step resistance selection technique; in short: as §2
Streptococcus pneumoniae [37] = test: Antimicrobial activity against drug-resistant Streptococcus pneumoniae isolate 1635 by NCCLS M7-A7 method
Streptococcus pneumoniae [38] = test: Antimicrobial activity against drug-resistant Streptococcus pneumoniae isolate 24 by NCCLS M7-A7 method
Streptococcus pneumoniae [39] = test: Antimicrobial activity against drug-resistant Streptococcus pneumoniae isolate 24 after 14 passages with Telithromycin measured after 10 antibiotic-free subculture by multi-step resistance selection technique; in short: as §2
Streptococcus pneumoniae [40] = test: Antimicrobial activity against drug-resistant Streptococcus pneumoniae isolate 3665 after 38 passages with moxifloxacin measured after 10 antibiotic-free subculture by multi-step resistance selection technique
Streptococcus pneumoniae [41] = test: Antimicrobial activity against drug-resistant Streptococcus pneumoniae isolate 2527 after 14 passages with gemifloxacin measured after 10 antibiotic-free subculture by multi-step resistance selection technique; in short: as §2
Streptococcus pneumoniae [42] = test: Antimicrobial activity against drug-resistant Streptococcus pneumoniae isolate 3274 after 50 passages by multi-step resistance selection technique; in short: as §3
Streptococcus pneumoniae [43] = test: Antimicrobial activity against drug-resistant Streptococcus pneumoniae isolate 1077 by NCCLS M7-A7 method
Streptococcus pneumoniae [44] = test: Antimicrobial activity against drug-resistant Streptococcus pneumoniae isolate 1076 after 35 passages with moxifloxacin measured after 10 antibiotic-free subculture by multi-step resistance selection technique; in short: as §2
Streptococcus pneumoniae [45] = test: Antimicrobial activity against drug-resistant Streptococcus pneumoniae isolate 3243 after 33 passages with azithromycin measured after 10 antibiotic-free subculture by multi-step resistance selection technique; in short: as §2
Streptococcus pneumoniae [46] = test: Antimicrobial activity against drug-resistant Streptococcus pneumoniae isolate 3665 after 14 passages with Telithromycin measured after 10 antibiotic-free subculture by multi-step resistance selection technique
Streptococcus pneumoniae [47] = test: Antimicrobial activity against drug-resistant Streptococcus pneumoniae isolate 24 after 50 passages with moxifloxacin measured after 10 antibiotic-free subculture by multi-step resistance selection technique; in short: as §2
Streptococcus pneumoniae [48] = test: Antimicrobial activity against drug-resistant Streptococcus pneumoniae isolate 3676 after 50 passages by multi-step resistance selection technique; in short: as §4
Streptococcus pneumoniae [49] = test: Antimicrobial activity against drug-resistant Streptococcus pneumoniae isolate 2527 after 20 passages with azithromycin measured after 10 antibiotic-free subculture by multi-step resistance selection technique; in short: as §2
Streptococcus pneumoniae [50] = test: Antimicrobial activity against drug-resistant Streptococcus pneumoniae isolate 37 after 14 passages with Telithromycin measured after 10 antibiotic-free subculture by multi-step resistance selection technique

With `CCC[C@@H]1C[C@@H](C(=O)N[C@@H]([C@H]2O[C@H](SC)[C@H](O)[C@@H](O)[C@H]2O)[C@H](C)Cl)N(C)C1` [CLINDAMYCIN] the MIC (Streptococcus pneumoniae [1]) was 1 µg/mL (≈ 2.35 µM), the MIC (Streptococcus pneumoniae [2]) was 0.03 µg/mL (≈ 0.0706 µM) and the MIC (Streptococcus pneumoniae [3]) was greater than 64 µg/mL. For the same compound, the MIC (Streptococcus pneumoniae [4]) was 4 µg/mL (≈ 9.41 µM), the MIC (Streptococcus pneumoniae [5]) was 0.016 µg/mL (≈ 0.0376 µM) and the MIC (Streptococcus pneumoniae [6]) was 0.016 µg/mL (≈ 0.0376 µM). For the same compound, the MIC (Streptococcus pneumoniae [7]) was 0.016 µg/mL (≈ 0.0376 µM), the MIC (Streptococcus pneumoniae [8]) was 64 µg/mL (≈ 151 µM) and the MIC (Streptococcus pneumoniae [9]) was 0.06 µg/mL (≈ 0.141 µM). The MIC (Streptococcus pneumoniae [10]) was 0.008 µg/mL (≈ 0.0188 µM), the MIC (Streptococcus pneumoniae [11]) was 0.03 µg/mL (≈ 0.0706 µM) and the MIC (Streptococcus pneumoniae [12]) was greater than 64 µg/mL. For the same compound, the MIC (Streptococcus pneumoniae [13]) was 0.016 µg/mL (≈ 0.0376 µM), the MIC (Streptococcus pneumoniae [14]) was 0.016 µg/mL (≈ 0.0376 µM) and the MIC (Streptococcus pneumoniae [15]) was greater than 64 µg/mL. For the same compound, the MIC (Streptococcus pneumoniae [16]) was 4 µg/mL (≈ 9.41 µM), the MIC (Streptococcus pneumoniae [17]) was 1 µg/mL (≈ 2.35 µM) and the MIC (Streptococcus pneumoniae [18]) was 0.008 µg/mL (≈ 0.0188 µM). It also gave an MIC (Streptococcus pneumoniae [19]) of 0.016 µg/mL (≈ 0.0376 µM), an MIC (Streptococcus pneumoniae [20]) of 0.5 µg/mL (≈ 1.18 µM) and an MIC (Streptococcus pneumoniae [21]) of 0.03 µg/mL (≈ 0.0706 µM). It also gave an MIC (Streptococcus pneumoniae [22]) of 0.03 µg/mL (≈ 0.0706 µM), an MIC (Streptococcus pneumoniae [23]) of 0.016 µg/mL (≈ 0.0376 µM) and an MIC (Streptococcus pneumoniae [24]) of 1 µg/mL (≈ 2.35 µM). The MIC (Streptococcus pneumoniae [25]) was 0.5 µg/mL (≈ 1.18 µM), the MIC (Streptococcus pneumoniae [26]) was 0.5 µg/mL (≈ 1.18 µM) and the MIC (Streptococcus pneumoniae [27]) was 0.03 µg/mL (≈ 0.0706 µM). It also gave an MIC (Streptococcus pneumoniae [28]) of 2 µg/mL (≈ 4.71 µM), an MIC (Streptococcus pneumoniae [29]) of 0.016 µg/mL (≈ 0.0376 µM) and an MIC (Streptococcus pneumoniae [30]) of 0.25 µg/mL (≈ 0.588 µM). It also gave an MIC (Streptococcus pneumoniae [31]) of 8 µg/mL (≈ 18.8 µM), an MIC (Streptococcus pneumoniae [32]) of 0.03 µg/mL (≈ 0.0706 µM) and an MIC (Streptococcus pneumoniae [33]) of 0.06 µg/mL (≈ 0.141 µM). For the same compound, the MIC (Streptococcus pneumoniae [34]) was 8 µg/mL (≈ 18.8 µM), the MIC (Streptococcus pneumoniae [35]) was 0.03 µg/mL (≈ 0.0706 µM) and the MIC (Streptococcus pneumoniae [36]) was greater than 64 µg/mL. For the same compound, the MIC (Streptococcus pneumoniae [37]) was 0.06 µg/mL (≈ 0.141 µM), the MIC (Streptococcus pneumoniae [38]) was greater than 64 µg/mL and the MIC (Streptococcus pneumoniae [39]) was greater than 64 µg/mL. It also gave an MIC (Streptococcus pneumoniae [40]) of 0.03 µg/mL (≈ 0.0706 µM), an MIC (Streptococcus pneumoniae [41]) of 0.016 µg/mL (≈ 0.0376 µM) and an MIC (Streptococcus pneumoniae [42]) of 0.008 µg/mL (≈ 0.0188 µM). It also gave an MIC (Streptococcus pneumoniae [43]) of 0.016 µg/mL (≈ 0.0376 µM), an MIC (Streptococcus pneumoniae [44]) greater than 64 µg/mL and an MIC (Streptococcus pneumoniae [45]) of 0.016 µg/mL (≈ 0.0376 µM). It also gave an MIC (Streptococcus pneumoniae [46]) of 0.03 µg/mL (≈ 0.0706 µM), an MIC (Streptococcus pneumoniae [47]) greater than 64 µg/mL and an MIC (Streptococcus pneumoniae [48]) of 0.016 µg/mL (≈ 0.0376 µM). It also gave an MIC (Streptococcus pneumoniae [49]) of 0.06 µg/mL (≈ 0.141 µM) and an MIC (Streptococcus pneumoniae [50]) greater than 64 µg/mL.
